Experimental data taken from PMC2802833 (Journal of Alzheimer's disease : JAD, 2009).
Strand notation (5' to 3'): a small letter for the sugar, then the base; units joined by * are phosphorothioate-linked, units joined directly phosphodiester-linked; [ ] holds rarer units or linkages, { } end groups; capitals alone tell only the bases. d = 2'-deoxy (DNA)

Key:
[1] = tested on: primary mouse BMEC monolayers; test: Transport; type: cell-based; details: 1 μg/mL unlabeled Aβ42 added to abluminal chamber; n = 13-15/group
Procedure, shortened: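 Primary mouse brain endothelial cells were isolated by enzyme digestion and Percoll gradient. They were seeded at 4 × 10^4 cells/insert on fibronectin/collagen IV-coated 0.33 cm2, 0.4 μm polyester Transwells and grown to confluence (~3 days) in DMEM/F-12 with 20% plasma-derived serum, bFGF and 500 nM hydrocortisone. Assays ran in HEPES buffer pH 7.4 with 1% BSA. Radio-iodinated Aβ42 (1 × 10^6 cpm/mL) was placed in the loading chamber, with or without unlabelled Aβ42 (1 μg/mL). TCA-precipitable counts were used to give clearance and membrane-corrected permeability (cm/min).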

[2] = Saturability of brain uptake for cocktail ODNs; type: in vivo; details: 10 μg/mouse unlabeled PS-ODN i.v., brain/serum ratio at 30 min; n = 8-9/group
Procedure, shortened: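 Labelled 19mer or 23mer (5 × 10^5 cpm/200 μl lactated Ringer's–1% BSA) was given i.v. with or without 10 μg/mouse of the corresponding unlabelled phosphorothioate oligonucleotide. Brain and serum were collected 30 min after injection. Results were expressed as brain/serum ratios.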

[3] = In vivo brain-to-blood efflux rate of i.c.v. P-Olg; set-up: species or system mouse; details: after i.c.v. injection, 5 × 10^3 cpm/μl, 2-20 min; n = 2-3 mice/time point
Procedure, shortened: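 Oligonucleotide was kinase-labelled, ethanol-precipitated, stored at −70°C and used within 48 h. After i.c.v. injection into anaesthetised mice, animals were decapitated at 2, 5, 10 or 20 min and brain radioactivity counted. The t = 0 level came from urethane-overdosed mice. Log % injected dose was plotted against time, and the slope (efflux rate) was obtained by linear regression. n = 2–3 mice/time point.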

LRP-1 [4] = test: Immunohistochemistry of LRP-1 in isolated mouse brain microvessels; type: cell-based; details: isolated MBMs, 10 μg/mL, 24 h; buffer = 100%; n = 5-6 slides/group
Procedure, shortened: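 Cerebral cortices from 10–12 adult male CD-1 mice, meninges removed, were homogenised in cold HEPES/dextran stock buffer. Microvessels were isolated by nylon-mesh filtration and dextran centrifugation, then kept in incubation buffer pH 7.4. They were exposed to buffer, random antisense or antisense cocktail (10 μg/mL) for 24 h. Vessels were heat-fixed, fixed in 3.7% formaldehyde and Triton-permeabilised, then stained overnight at 4°C with anti-LRP-1 antibody (10 μg/mL). Mean fluorescence was measured from 5–6 […]/group.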

LRP-1 [5] = target: LRP-1 (Mus musculus, UniProt Q91ZX7); test: Inhibition by RAP of brain-to-blood efflux of i.c.v. I-Aβ42; type: in vivo; details: n = 9/group
LRP-1 (Mus musculus, UniProt Q91ZX7), sequence (Q91ZX7 20-4545): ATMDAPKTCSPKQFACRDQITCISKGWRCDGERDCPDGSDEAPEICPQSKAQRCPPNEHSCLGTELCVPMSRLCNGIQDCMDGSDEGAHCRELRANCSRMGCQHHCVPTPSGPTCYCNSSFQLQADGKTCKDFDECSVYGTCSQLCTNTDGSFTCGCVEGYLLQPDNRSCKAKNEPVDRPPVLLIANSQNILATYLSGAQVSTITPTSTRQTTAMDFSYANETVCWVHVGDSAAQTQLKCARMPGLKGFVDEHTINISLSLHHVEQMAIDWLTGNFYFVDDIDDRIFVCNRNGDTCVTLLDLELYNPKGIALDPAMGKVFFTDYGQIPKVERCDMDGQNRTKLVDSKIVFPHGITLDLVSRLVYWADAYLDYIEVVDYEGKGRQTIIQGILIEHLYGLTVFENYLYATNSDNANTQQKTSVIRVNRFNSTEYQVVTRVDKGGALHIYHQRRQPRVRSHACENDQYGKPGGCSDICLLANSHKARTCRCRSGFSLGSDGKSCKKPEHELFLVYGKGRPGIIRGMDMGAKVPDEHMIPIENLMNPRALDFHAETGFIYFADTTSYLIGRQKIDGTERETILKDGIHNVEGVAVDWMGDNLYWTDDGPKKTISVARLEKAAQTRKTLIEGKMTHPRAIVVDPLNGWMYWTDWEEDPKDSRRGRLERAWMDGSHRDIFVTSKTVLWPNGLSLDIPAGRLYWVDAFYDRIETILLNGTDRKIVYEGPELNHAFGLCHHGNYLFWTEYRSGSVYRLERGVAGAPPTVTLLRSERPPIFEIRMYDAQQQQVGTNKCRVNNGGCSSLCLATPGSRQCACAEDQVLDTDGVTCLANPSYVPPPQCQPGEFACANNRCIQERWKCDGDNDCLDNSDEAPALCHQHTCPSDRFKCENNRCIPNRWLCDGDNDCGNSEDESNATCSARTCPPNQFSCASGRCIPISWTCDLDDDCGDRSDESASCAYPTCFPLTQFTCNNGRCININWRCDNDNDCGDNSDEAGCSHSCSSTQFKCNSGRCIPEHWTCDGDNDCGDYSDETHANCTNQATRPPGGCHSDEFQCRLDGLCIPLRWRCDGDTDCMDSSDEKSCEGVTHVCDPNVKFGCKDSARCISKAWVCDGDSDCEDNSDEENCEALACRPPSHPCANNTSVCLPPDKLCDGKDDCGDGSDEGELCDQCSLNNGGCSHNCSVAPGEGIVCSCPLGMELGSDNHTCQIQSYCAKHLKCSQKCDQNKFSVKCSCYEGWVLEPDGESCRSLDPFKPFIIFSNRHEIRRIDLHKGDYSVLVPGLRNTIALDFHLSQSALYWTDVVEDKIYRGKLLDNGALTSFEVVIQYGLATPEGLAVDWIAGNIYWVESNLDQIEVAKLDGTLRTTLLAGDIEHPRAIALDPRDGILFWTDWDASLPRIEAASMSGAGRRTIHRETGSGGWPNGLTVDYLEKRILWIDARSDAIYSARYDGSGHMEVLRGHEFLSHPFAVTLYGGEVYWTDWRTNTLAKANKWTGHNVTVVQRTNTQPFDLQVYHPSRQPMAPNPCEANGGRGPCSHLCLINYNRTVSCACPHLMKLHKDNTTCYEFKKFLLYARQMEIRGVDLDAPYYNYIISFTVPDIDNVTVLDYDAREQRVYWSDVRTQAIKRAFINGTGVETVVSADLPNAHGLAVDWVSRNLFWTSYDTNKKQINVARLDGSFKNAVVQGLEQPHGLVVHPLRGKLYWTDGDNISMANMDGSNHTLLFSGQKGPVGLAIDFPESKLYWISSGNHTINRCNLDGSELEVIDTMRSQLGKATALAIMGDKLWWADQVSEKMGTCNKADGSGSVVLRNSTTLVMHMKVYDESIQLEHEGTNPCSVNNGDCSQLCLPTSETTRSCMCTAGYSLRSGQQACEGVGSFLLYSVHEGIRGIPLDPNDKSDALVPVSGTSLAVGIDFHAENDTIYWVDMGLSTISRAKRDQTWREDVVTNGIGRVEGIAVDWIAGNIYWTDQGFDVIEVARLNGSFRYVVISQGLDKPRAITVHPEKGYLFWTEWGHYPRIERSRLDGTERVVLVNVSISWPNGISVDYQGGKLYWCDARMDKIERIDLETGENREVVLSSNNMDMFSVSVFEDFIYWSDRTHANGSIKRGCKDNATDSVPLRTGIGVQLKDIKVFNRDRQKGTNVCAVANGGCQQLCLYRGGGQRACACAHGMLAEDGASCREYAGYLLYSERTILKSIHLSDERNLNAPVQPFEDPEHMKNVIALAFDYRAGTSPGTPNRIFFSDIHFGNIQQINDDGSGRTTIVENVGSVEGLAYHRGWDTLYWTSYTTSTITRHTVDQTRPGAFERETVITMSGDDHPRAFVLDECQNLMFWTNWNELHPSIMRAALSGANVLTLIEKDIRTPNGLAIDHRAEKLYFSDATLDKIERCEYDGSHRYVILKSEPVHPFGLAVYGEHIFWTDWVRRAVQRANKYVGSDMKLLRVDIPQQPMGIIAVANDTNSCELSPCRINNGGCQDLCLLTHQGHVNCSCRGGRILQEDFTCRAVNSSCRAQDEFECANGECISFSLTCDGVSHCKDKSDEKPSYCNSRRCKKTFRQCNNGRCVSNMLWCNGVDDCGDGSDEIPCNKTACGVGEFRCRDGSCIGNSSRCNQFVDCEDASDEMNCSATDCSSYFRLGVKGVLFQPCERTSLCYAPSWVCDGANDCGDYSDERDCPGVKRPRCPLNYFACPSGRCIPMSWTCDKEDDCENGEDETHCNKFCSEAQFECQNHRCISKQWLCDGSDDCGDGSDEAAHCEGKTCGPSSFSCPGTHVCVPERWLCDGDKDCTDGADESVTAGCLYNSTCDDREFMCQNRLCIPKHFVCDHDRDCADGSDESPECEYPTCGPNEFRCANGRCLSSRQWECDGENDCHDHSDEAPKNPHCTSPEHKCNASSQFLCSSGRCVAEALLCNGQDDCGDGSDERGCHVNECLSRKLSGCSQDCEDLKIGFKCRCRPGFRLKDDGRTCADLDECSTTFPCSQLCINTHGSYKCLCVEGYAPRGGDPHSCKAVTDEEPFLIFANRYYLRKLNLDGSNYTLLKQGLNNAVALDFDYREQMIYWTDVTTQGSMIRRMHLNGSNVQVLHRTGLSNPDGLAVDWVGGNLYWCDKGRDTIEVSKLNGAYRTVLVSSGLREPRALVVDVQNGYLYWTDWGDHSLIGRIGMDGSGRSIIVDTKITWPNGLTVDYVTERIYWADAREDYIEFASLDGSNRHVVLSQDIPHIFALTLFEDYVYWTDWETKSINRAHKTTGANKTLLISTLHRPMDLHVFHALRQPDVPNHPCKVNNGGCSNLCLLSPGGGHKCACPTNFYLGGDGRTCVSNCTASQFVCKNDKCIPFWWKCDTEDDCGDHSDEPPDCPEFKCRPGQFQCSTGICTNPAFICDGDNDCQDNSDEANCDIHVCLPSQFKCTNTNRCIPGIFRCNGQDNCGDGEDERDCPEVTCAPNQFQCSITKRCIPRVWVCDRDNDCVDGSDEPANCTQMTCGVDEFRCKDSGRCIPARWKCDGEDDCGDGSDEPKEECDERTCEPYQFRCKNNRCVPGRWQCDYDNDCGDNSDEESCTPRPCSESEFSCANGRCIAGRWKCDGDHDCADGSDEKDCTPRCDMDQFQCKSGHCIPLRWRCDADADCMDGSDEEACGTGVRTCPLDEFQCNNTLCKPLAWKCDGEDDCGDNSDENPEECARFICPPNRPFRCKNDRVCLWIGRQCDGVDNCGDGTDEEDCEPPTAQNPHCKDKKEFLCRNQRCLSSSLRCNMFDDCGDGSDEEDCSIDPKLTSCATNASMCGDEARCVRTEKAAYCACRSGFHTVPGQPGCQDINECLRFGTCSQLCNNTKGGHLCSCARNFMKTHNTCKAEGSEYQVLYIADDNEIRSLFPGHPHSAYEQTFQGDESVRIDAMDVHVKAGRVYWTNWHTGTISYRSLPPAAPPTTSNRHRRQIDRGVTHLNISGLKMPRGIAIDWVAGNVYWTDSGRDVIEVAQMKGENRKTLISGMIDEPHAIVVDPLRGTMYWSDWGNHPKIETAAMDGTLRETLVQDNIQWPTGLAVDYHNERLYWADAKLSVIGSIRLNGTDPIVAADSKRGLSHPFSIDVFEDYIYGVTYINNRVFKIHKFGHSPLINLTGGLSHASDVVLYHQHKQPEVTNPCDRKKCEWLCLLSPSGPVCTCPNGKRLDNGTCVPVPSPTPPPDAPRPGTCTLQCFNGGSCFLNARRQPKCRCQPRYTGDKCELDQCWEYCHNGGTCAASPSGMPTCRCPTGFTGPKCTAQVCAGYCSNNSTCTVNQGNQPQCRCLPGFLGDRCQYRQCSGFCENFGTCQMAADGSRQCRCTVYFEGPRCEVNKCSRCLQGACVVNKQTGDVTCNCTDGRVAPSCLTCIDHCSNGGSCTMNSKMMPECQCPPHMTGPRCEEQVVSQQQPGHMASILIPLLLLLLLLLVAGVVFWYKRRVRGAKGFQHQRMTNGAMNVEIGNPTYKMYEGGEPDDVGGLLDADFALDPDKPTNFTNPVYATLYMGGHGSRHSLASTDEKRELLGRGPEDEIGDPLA

| Substance | brain uptake on co-administration of unlabeled PS-ODN (saturability) [2] | half-time clearance from brain [3] [min] | also measured |
| --- | --- | --- | --- |
| Aβ42: 42 amino acid murine Aβ (Bachem), unlabeled, used as competitor of I-Aβ42 transport |  |  | abluminal-to-luminal transport of I-Aβ42 (saturability) [1]: significantly (p < 0.01) inhibited |
| P-19mer: 19mer (Anti-LRP1) phosphorothioate ODN 5′-(_P=S)TGATTTGGTCTCTGCAGGC-3′, directed at an LRP-1 coding region (nt 559–541) (antisense dT*dG*dA*dT*dT*dT*dG*dG*dT*dC*dT*dC*dT*dG*dC*dA*dG*dG*dC) | not significantly decreased | 231.5 |  |
| P-23mer: 23mer (Anti-LRP1) phosphorothioate ODN 5′-(_P=S)GTGTGGGCCGATGCAAACAGCAG-3′, designed to bind the translation start site (nt 442–418) (antisense dG*dT*dG*dT*dG*dG*dG*dC*dC*dG*dA*dT*dG*dC*dA*dA*dA*dC*dA*dG*dC*dA*dG) | significantly decreased | 47.8 |  |
| random antisense: 21mer (Random) control PS-ODN 5′-(_P=S)GAGAAGGTTGTGTGATCTTCA, no sequence homology with any mouse genes (antisense dG*dA*dG*dA*dA*dG*dG*dT*dT*dG*dT*dG*dT*dG*dA*dT*dC*dT*dT*dC*dA) |  |  | mean fluorescent intensity (LRP-1 immunofluorescence) (LRP-1 [4]): 111.14% |
| receptor-associated protein [RAP] |  |  | brain-to-blood efflux of i.c.v. administered I-Aβ42 (LRP-1 [5]): inhibits |
